Source: ChEMBL document CHEMBL1138186, “Dynamic pharmacophore model optimization: identification of novel HIV-1 integrase inhibitors” (J Med Chem, 2006)

How the values were obtained:
[1] = target: T1, Human immunodeficiency virus type 1 integrase (Human immunodeficiency virus 1, UniProt Q7ZJM1); experiment: Inhibition of strand transfer activity of HIV1 integrase
Summary of the method: (§1)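 Then 20 nM 5′-32P-labeled 21-mer oligonucleotide added for 1 h. Quenched with formamide loading dye. % inhibition from 19-mer (3′-processing) or strand transfer product fractions versus DNA-alone and DNA+IN controls. IC50 from log concentration versus % inhibition plot.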

[2] = target: T1, Human immunodeficiency virus type 1 integrase; experiment: Inhibition of 3'-processing activity of HIV1 integrase; summary of the method: as §1

T1 sequence (Q7ZJM1 whole entry): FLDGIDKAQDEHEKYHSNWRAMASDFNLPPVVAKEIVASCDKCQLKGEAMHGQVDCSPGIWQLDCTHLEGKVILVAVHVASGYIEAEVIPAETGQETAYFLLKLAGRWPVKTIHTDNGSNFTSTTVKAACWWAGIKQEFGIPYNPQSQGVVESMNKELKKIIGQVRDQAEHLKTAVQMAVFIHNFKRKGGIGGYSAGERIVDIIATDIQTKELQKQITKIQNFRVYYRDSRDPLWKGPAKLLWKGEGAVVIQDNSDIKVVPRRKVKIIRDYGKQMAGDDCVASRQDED

SMILES | IC50 [1] [µM] | IC50 [2] [µM]
COc1cccc2cc(-c3csc(Nc4cccc(O)c4)n3)c(=O)oc12 | > 100 | > 100
CN(C)CCCN1C(=O)C(O)=C(C(=O)c2cccs2)C1c1cccs1 (centres undefined) | > 100 | > 100
Oc1ccc(C(c2c[nH]c3ccccc23)c2c[nH]c3ccccc23)cc1O | 10 | 53
COc1ccc(C2C(C(=O)c3ccc(F)cc3)=C(O)C(=O)N2CCN(C)C)cc1OC (centres undefined) | > 1000 | > 1000
NCCCCCCNC(=O)c1c(O)oc2ccccc2c1=O | > 100 | > 100
O=C(O)CCC(=O)Nc1ccc(Cl)c(NC(=O)Cc2ccccc2)c1 | > 100 | > 100
COc1ccc(C2C(C(=O)c3ccco3)=C(O)C(=O)N2CCN2CCOCC2)c(OC)c1 (centres undefined) | 395 | > 1000
COc1cc(C(c2c[nH]c3ccccc23)c2c[nH]c3ccccc23)ccc1OCC(=O)O | > 100 | > 100
CCOC(=O)c1c(NC(=O)c2cc3ccccc3oc2=O)sc(C(N)=O)c1C | 56 | 90
CCOC(=O)C1=C(O)/C(=C\c2ccc(CNC(=O)C(=O)Nc3ccccc3)o2)N=C1C | 40 | > 100
COCCCNS(=O)(=O)c1ccc(Oc2cc(O)c3c(c2O)C(=O)c2ccccc2C3=O)cc1 | 23 | 100
CCOC(=O)c1c(NC(=O)CC2Sc3ccc(C(F)(F)F)cc3NC2=O)sc2c1CCCC2 (centres undefined) | > 100 | > 100
NCCCNc1ccc2c3c(nn2CCNCCO)-c2c(O)ccc(O)c2C(=O)c13 [PIROXANTRONE] | 9 | 18
O=C(C1=C(O)C(=O)N(CCCN2CCOCC2)C1c1ccccc1F)c1ccc(F)cc1 (centres undefined) | > 1000 | > 1000
Cc1ccc(C(=O)C2=C(O)C(=O)N(CCN(C)C)C2c2ccccc2F)cc1 (centres undefined) | > 1000 | > 1000
COc1ccc(C(=O)C2=C(O)C(=O)N(CCN3CCNCC3)C2c2ccccc2F)cc1 (centres undefined) | 630 | > 1000
CCN(CC)CCN1C(=O)C(O)=C(C(=O)c2ccccc2)C1c1ccc(OC)cc1OC (centres undefined) | > 1000 | > 1000
O=c1oc2c(CN(CCO)CCO)c(O)ccc2cc1-c1nc2ccccc2s1 | 350 | 850
O=C(NCCCO)c1ccc(CSc2nc(O)c3c4c(sc3n2)CCC4)cc1 | > 100 | > 100
COC(=O)c1c(NC(=O)CC2Nc3ccccc3NC2=O)sc2c1CCCC2 (centres undefined) | > 100 | > 100
COc1ccc(C2C(C(=O)c3ccccc3)=C(O)C(=O)N2CCCO)cc1OC (centres undefined) | > 100 | > 100
O=C(O)CCC(=O)Nc1ccc(S(=O)(=O)Nc2ccc(F)cc2)cc1 | > 100 | > 100
